Measurements as given in ChEMBL document CHEMBL1137448, “Structure-activity studies on diphenylpyrazine derivatives: a novel class of prostacyclin receptor agonists” (Bioorg Med Chem, 2007).

What was measured:
[1] = Half life in Sprague-Dawley rat at 3 mg/kg, iv; format: ADME, organism-based; design: dose 3 mg/kg, route intravenous; details: in vivo
Method in brief: (§1)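 Animals were acclimatized (rats >1 week, dogs and monkeys >3 weeks) at 21–25 °C and 45–65% humidity, and were not fasted. Dosing was iv or oral to groups of three. Venous blood was sampled predose and at 5, 15 and 30 min and 1–24 h into heparin. Plasma was spun at 3000 rpm for 15 min at 4 °C and analysed by LC-MS (APCI/ESI positive, SIM/SRM). Values are mean ± SD, n=3.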

[2] = Half life in Beagle dog at 1 mg/kg, iv; format: ADME, organism-based, Canis lupus familiaris; design: dose 1 mg/kg, route intravenous; details: in vivo
Method in brief: (§2)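 Compound given iv or orally to non-fasted animals, groups of three; dogs and monkeys acclimatised over 3 weeks at 21–25 °C, 45–65% humidity. Venous blood drawn into heparinised tubes before dosing and at 5, 15, 30 min and 1, 2, 4, 6, 8, 10, 24 h; plasma by centrifugation (3000 rpm, 15 min, 4 °C), drug quantified by HPLC-MS in SIM or SRM mode; mean ± SD, n = 3.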

[3] = AUC in Sprague-Dawley rat at 3 mg/kg, iv; format: ADME, organism-based; design: dose 3 mg/kg, route intravenous; details: plasma
Method in brief: (§3)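 Compound given iv or po to non-fasted groups of three animals (acclimatized ≥1 week rats, ≥3 weeks dogs; fed standard diets, 21–25 °C). Venous blood at predose, 5, 15, 30 min, 1, 2, 4, 6, 8, 10, 24 h into heparinized tubes; plasma by centrifugation (3000 rpm, 15 min, 4 °C); drug measured by LC-MS (APCI or ESI positive, SIM/SRM). Values mean ± SD, n = 3.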

[4] = AUC in Beagle dog at 1 mg/kg, iv; format: ADME, organism-based, Canis lupus familiaris; design: dose 1 mg/kg, route intravenous; details: plasma; method in brief: as §3
[5] = Tmax in Sprague-Dawley rat at 10 mg/kg, po; format: ADME, organism-based; design: dose 10 mg/kg, route oral; details: in vivo; method in brief: as §1
[6] = Tmax in Beagle dog at 3 mg/kg, po; format: ADME, organism-based, Canis lupus familiaris; design: dose 3 mg/kg, route oral; details: in vivo; method in brief: as §1
[7] = Tmax in cynomolgus monkey at 1 mg/kg, po; format: ADME, organism-based, Macaca fascicularis; design: dose 1 mg/kg, route oral; details: in vivo; method in brief: as §2
[8] = Cmax in Sprague-Dawley rat at 10 mg/kg, po; format: ADME, organism-based; design: dose 10 mg/kg, route oral; details: in vivo; method in brief: as §1
[9] = Cmax in Beagle dog at 3 mg/kg, po; format: ADME, organism-based, Canis lupus familiaris; design: dose 3 mg/kg, route oral; details: in vivo; method in brief: as §1
[10] = Cmax in cynomolgus monkey at 1 mg/kg, po; format: ADME, organism-based, Macaca fascicularis; design: dose 1 mg/kg, route oral; details: in vivo; method in brief: as §2
[11] = Half life in Sprague-Dawley rat at 10 mg/kg, po; format: ADME, organism-based; design: dose 10 mg/kg, route oral; details: in vivo; method in brief: as §1
[12] = Half life in Beagle dog at 3 mg/kg, po; format: ADME, organism-based, Canis lupus familiaris; design: dose 3 mg/kg, route oral; details: in vivo; method in brief: as §1
[13] = Half life in cynomolgus monkey at 1 mg/kg, po; format: ADME, organism-based, Macaca fascicularis; design: dose 1 mg/kg, route oral; details: in vivo; method in brief: as §2
[14] = AUC in Sprague-Dawley rat at 10 mg/kg, po; format: ADME, organism-based; design: dose 10 mg/kg, route oral; details: plasma; method in brief: as §3
[15] = AUC in Beagle dog at 3 mg/kg, po; format: ADME, organism-based, Canis lupus familiaris; design: dose 3 mg/kg, route oral; details: plasma; method in brief: as §3
[16] = AUC in cynomolgus monkey at 1 mg/kg, po; format: ADME, organism-based, Macaca fascicularis; design: dose 1 mg/kg, route oral; details: plasma; method in brief: as §1
[17] = Oral bioavailability in Sprague-Dawley rat at 10 mg/kg; format: ADME, organism-based; details: in vivo; method in brief: as §1
[18] = Oral bioavailability in Beagle dog at 3 mg/kg; format: ADME, organism-based, Canis lupus familiaris; details: in vivo; method in brief: as §1
[19] = system: Plasma; experiment: Inhibition of ADP-induced platelet aggregation in human platelet rich plasma

Question: Which half-life [1] does the source give for `CC(C)N(CCCCOCC(=O)O)c1cnc(-c2ccccc2)c(-c2ccccc2)n1` here?
Answer: Its half-life is 4.9 h.

Question: What about the half-life [2] of the same compound?
Answer: The half-life was 5.9 h.

Question: And the AUC [3]?
Answer: Its AUC is 5200 ng·h/mL.

Question: And the AUC [4]?
Answer: The AUC was 72500 ng·h/mL.

Question: What about the Tmax [5] of the same compound?
Answer: The Tmax was 0.8 h.

Question: What about the Tmax [6] of the same compound?
Answer: The Tmax was 0.8 h.

Question: And the Tmax [7]?
Answer: Its Tmax is 2.3 h.

Question: What about the Cmax [8] of the same compound?
Answer: The Cmax was 1900 ng/mL.

Question: And the Cmax [9]?
Answer: The Cmax was 14900 ng/mL.

Question: And the Cmax [10]?
Answer: The Cmax was 110 ng/mL.

Question: And the half-life [11]?
Answer: The half-life was 3.6 h.

Question: And the half-life [12]?
Answer: The half-life was 6.2 h.

Question: What about the half-life [13] of the same compound?
Answer: The half-life was 5.6 h.

Question: What about the AUC [14] of the same compound?
Answer: Its AUC is 17700 ng·h/mL.

Question: What about the AUC [15] of the same compound?
Answer: Its AUC is 176000 ng·h/mL.

Question: And the AUC [16]?
Answer: Its AUC is 650 ng·h/mL.

Question: And the bioavailability [17]?
Answer: The bioavailability was 102%.

Question: What about the bioavailability [18] of the same compound?
Answer: The bioavailability was 80%.

Question: And the IC50 [19]?
Answer: The IC50 was 0.2 µM.

Question: With `CN(CCc1cccc(OCC(=O)O)c1)c1cnc(-c2ccccc2)c(-c2ccccc2)n1` as the compound, how does the IC50 [19] read?
Answer: Its IC50 is 2 µM.

Question: For `CC#CCC(C)[C@H](O)/C=C/[C@@H]1[C@H]2c3cccc(CCCC(=O)O)c3O[C@H]2C[C@H]1O` (stereo partly drawn) [BERAPROST SODIUM], which IC50 [19] is on record?
Answer: The IC50 was 0.017 µM.

Question: For `CC#CCC(C)[C@H](O)/C=C/[C@@H]1[C@H]2C/C(=C/CCCC(=O)O)C[C@H]2C[C@H]1O` (stereo partly drawn) [ILOPROST], which IC50 [19] is on record?
Answer: Its IC50 is 0.005 µM.

Question: For `CC(C)N(CCCCOCC(=O)NS(C)(=O)=O)c1cnc(-c2ccccc2)c(-c2ccccc2)n1` [SELEXIPAG], which IC50 [19] is on record?
Answer: The IC50 was 6.4 µM.
